{"data": "Experimental data gathered from unrelated publications", "target": "Sodium-dependent noradrenaline transporter (SLC6A2, Homo sapiens, UniProt P23975)", "note": "Lines come from different studies, so protocols differ."}
{"SMILES": "CNc1nc(C#Cc2ccc(Cl)s2)nc2c1ncn2[C@@H]1O[C@H](C(=O)OC)[C@@H](O)[C@H]1O", "assay": "ligand displacement, radioligand", "conditions": "cell membranes", "measurement": "Ki", "value": "> 10000 nM"}
{"SMILES": "CNC(C)(C)C(=O)c1ccccc1", "assay": "calcium signal, agonist, fluorescence", "measurement": "EC50", "value": "153 nM"}
{"SMILES": "CNc1nc(C#Cc2ccc(Br)s2)nc2c1ncn2[C@H]1[C@H](O)[C@H](O)[C@]2(C(=O)OC)C[C@H]12", "assay": "ligand displacement, radioligand", "conditions": "cell membranes", "measurement": "Ki", "value": "> 10000 nM"}
{"SMILES": "CN[C@@H](C)C(=O)c1ccccc1", "assay": "calcium signal, agonist, fluorescence", "measurement": "EC50", "value": "121 nM"}
{"SMILES": "C[C@@H](NC(=O)[C@@H](N)Cc1ccc(O)cc1)C(=O)NCC(=O)N[C@@H](Cc1ccccc1)C(=O)N(C)CCC[C@@]1(c2ccc(F)cc2)OCc2cc(C#N)ccc21", "assay": "ligand displacement, radioligand", "measurement": "Ki", "value": "750 nM"}
{"SMILES": "C[C@H](N)Cn1ncc2ccc3c(c21)CCCO3", "assay": "ligand displacement, radioligand", "measurement": "Ki", "value": "> 100000 nM"}
{"SMILES": "C=CCN1CC[C@]23c4c5ccc(O)c4O[C@H]2C(=O)CC[C@]3(O)[C@H]1C5", "assay": "ligand displacement, radioligand", "measurement": "Ki", "value": "> 7100 nM"}
{"SMILES": "CCCC[C@@H](NC(=O)[C@@H](N)Cc1ccc(O)cc1)C(=O)NCC(=O)N[C@@H](Cc1ccc(F)cc1)C(=O)N(C)CCC[C@@]1(c2ccc(F)cc2)OCc2cc(C#N)ccc21", "assay": "ligand displacement, radioligand", "measurement": "Ki", "value": "2400 nM"}
{"SMILES": "COc1cc(C(=O)N2CC[C@@H](O)[C@@H](N)C2)cc2nc(-c3cc4ccccc4n3CC3CC3)n(C)c12", "assay": "transporter uptake, inhibitor", "measurement": "IC50", "value": "20000 nM"}
